Reference: ChEMBL document CHEMBL1142136, “Contribution of target gene mutations and efflux to decreased susceptibility of Salmonella enterica serovar typhimurium to fluoroquinolones and other antimicrobials” (2007)
Values after ≈ are worked out from the molar mass of the structure shown.

Experiments:
Assay type in all cases: functional, Salmonella enterica subsp. enterica serovar Typhimurium
Salmonella typhimurium [1] = assay: Antimicrobial activity against Salmonella enterica serovar Typhimurium CS3 tolC::Kan with GyrA S83F, D87N, parC S80I mutation
How it was run: (§1)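 MICs measured by broth microdilution on the Sensititre automated system and interpreted by CLSI broth microdilution standards. Ciprofloxacin was also tested by agar dilution, widening the range to 0.0075–128 μg/ml. Quality control strains were E. coli ATCC 25922 and 35218, E. faecalis ATCC 29212, S. aureus ATCC 29213 and P. aeruginosa ATCC 27853.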

Salmonella typhimurium [2] = assay: Antimicrobial activity against Salmonella enterica serovar Typhimurium S21-4 tolC::Kan with GyrA S83F, ParC S80I mutation; how it was run: as §1
Salmonella typhimurium [3] = assay: Antimicrobial activity against Salmonella enterica serovar Typhimurium S21-1 GyrA S83F mutant; how it was run: as §1
Salmonella typhimurium [4] = assay: Antimicrobial activity against Salmonella enterica serovar Typhimurium S21 gyrA+; how it was run: as §1
Salmonella typhimurium [5] = assay: Antimicrobial activity against Salmonella enterica serovar Typhimurium S21-4 gyrA+ with ParC S80I mutation; how it was run: as §1
Salmonella typhimurium [6] = assay: Antimicrobial activity against Salmonella enterica serovar Typhimurium CHS18 gyrA+ with GyrA S38F mutation; how it was run: as §1
Salmonella typhimurium [7] = assay: Antimicrobial activity against Salmonella enterica serovar Typhimurium CS3 gyrA+ with GyrA S83F, D87N, ParC S80I mutation; how it was run: as §1
Salmonella typhimurium [8] = assay: Antimicrobial activity against Salmonella enterica serovar Typhimurium S21-2 with GyrA S83F, ParC S80I mutation; how it was run: as §1
Salmonella typhimurium [9] = assay: Antimicrobial activity against Salmonella enterica serovar Typhimurium CHS38 acrAB::Kan with GyrA D87G mutation; how it was run: as §1
Salmonella typhimurium [10] = assay: Antimicrobial activity against Salmonella enterica serovar Typhimurium S21-2 tolC::Kan with GyrA S83F, ParC S80I mutation; how it was run: as §1
Salmonella typhimurium [11] = assay: Antimicrobial activity against Salmonella enterica serovar Typhimurium S21-2 gyrA+ with ParC S80I mutation; how it was run: as §1
Salmonella typhimurium [12] = assay: Antimicrobial activity against Salmonella enterica serovar Typhimurium S21-1 gyrA+; how it was run: as §1
Salmonella typhimurium [13] = assay: Antimicrobial activity against Salmonella enterica serovar Typhimurium S21-3 acrAB::Kan with GyrA S83F, ParC S80I mutation; how it was run: as §1
Salmonella typhimurium [14] = assay: Antimicrobial activity against Salmonella enterica serovar Typhimurium S21-4 with GyrA S83F, ParC S80I mutation; how it was run: as §1
Salmonella typhimurium [15] = assay: Antimicrobial activity against Salmonella enterica serovar Typhimurium CHS38 with GyrA D87G mutation; how it was run: as §1
Salmonella typhimurium [16] = assay: Antimicrobial activity against Salmonella enterica serovar Typhimurium CHS18 tolC::Kan with GyrA S38F mutation; how it was run: as §1
Salmonella typhimurium [17] = assay: Antimicrobial activity against Salmonella enterica serovar Typhimurium CHS14 gyrA+ with GyrA D87G mutation; how it was run: as §1
Salmonella typhimurium [18] = assay: Antimicrobial activity against Salmonella enterica serovar Typhimurium S21; how it was run: as §1
Salmonella typhimurium [19] = assay: Antimicrobial activity against Salmonella enterica serovar Typhimurium CHS18 acrAB::Kan with GyrA S38F mutation; how it was run: as §1
Salmonella typhimurium [20] = assay: Antimicrobial activity against Salmonella enterica serovar Typhimurium CHS18 with GyrA S38F mutation; how it was run: as §1
Salmonella typhimurium [21] = assay: Antimicrobial activity against Salmonella enterica serovar Typhimurium GyrA S21-1 acrAB::Kan with GyrA S83F mutation; how it was run: as §1
Salmonella typhimurium [22] = assay: Antimicrobial activity against Salmonella enterica serovar Typhimurium S21-4 acrAB::Kan with GyrA S83F, ParC S80I mutation; how it was run: as §1
Salmonella typhimurium [23] = assay: Antimicrobial activity against Salmonella enterica serovar Typhimurium CHS14 acrAB::Kan with GyrA D87G mutation; how it was run: as §1
Salmonella typhimurium [24] = assay: Antimicrobial activity against Salmonella enterica serovar Typhimurium CHS38 gyrA+ with GyrA D87G mutation; how it was run: as §1
Salmonella typhimurium [25] = assay: Antimicrobial activity against Salmonella enterica serovar Typhimurium S21 acrAB::Kan
How it was run: (§2)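 MICs by automated broth microdilution panels, interpreted to CLSI broth microdilution standards. Ciprofloxacin additionally tested by agar dilution across 0.0075 to 128 μg/ml. Quality control strains: E. coli ATCC 25922 and 35218, Enterococcus faecalis ATCC 29212, S. aureus ATCC 29213, P. aeruginosa ATCC 27853. Test strains are kanamycin-marked deletion mutants of ground-beef isolate S21.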

Salmonella typhimurium [26] = assay: Antimicrobial activity against Salmonella enterica serovar Typhimurium S21-3 tolC::Kan with GyrA S83F, ParC S80I mutation; how it was run: as §1
Salmonella typhimurium [27] = assay: Antimicrobial activity against Salmonella enterica serovar Typhimurium CS1 tolC::Kan with GyrA S83F, D87N, ParC S80I mutation; how it was run: as §1
Salmonella typhimurium [28] = assay: Antimicrobial activity against Salmonella enterica serovar Typhimurium CS1 acrAB::Kan with GyrA S83F, D87N, ParC S80I mutation; how it was run: as §1
Salmonella typhimurium [29] = assay: Antimicrobial activity against Salmonella enterica serovar Typhimurium CS1 with GyrA S83F, D87N, ParC S80I mutation; how it was run: as §1
Salmonella typhimurium [30] = assay: Antimicrobial activity against Salmonella enterica serovar Typhimurium S21-3 with GyrA S83F, ParC S80I mutation; how it was run: as §1
Salmonella typhimurium [31] = assay: Antimicrobial activity against Salmonella enterica serovar Typhimurium CS1 gyrA+ with GyrA S83F, D87N, ParC S80I mutation; how it was run: as §1
Salmonella typhimurium [32] = assay: Antimicrobial activity against Salmonella enterica serovar Typhimurium S21-2 acrAB::Kan with GyrA S83F, ParC S80I mutation; how it was run: as §1
Salmonella typhimurium [33] = assay: Antimicrobial activity against Salmonella enterica serovar Typhimurium CHS14 with GyrA D87G mutation; how it was run: as §1
Salmonella typhimurium [34] = assay: Antimicrobial activity against Salmonella enterica serovar Typhimurium CHS14 tolC::Kan with GyrA D87G mutant; how it was run: as §1
Salmonella typhimurium [35] = assay: Antimicrobial activity against Salmonella enterica serovar Typhimurium S21-3 gyrA+ with ParC S80I mutation; how it was run: as §1
Salmonella typhimurium [36] = assay: Antimicrobial activity against Salmonella enterica serovar Typhimurium CS9 with GyrA S83F, D87N, ParC S80I mutation; how it was run: as §1
Salmonella typhimurium [37] = assay: Antimicrobial activity against Salmonella enterica serovar Typhimurium CHS38 tolC::Kan with GyrA D87G mutation; how it was run: as §1
Salmonella typhimurium [38] = assay: Antimicrobial activity against Salmonella enterica serovar Typhimurium CS9 gyrA+ with GyrA S83F, D87N, ParC S80I mutation; how it was run: as §1
Salmonella typhimurium [39] = assay: Antimicrobial activity against Salmonella enterica serovar Typhimurium CS9 tolC::Kan with GyrA S83F, D87N, ParC S80I mutation; how it was run: as §1
Salmonella typhimurium [40] = assay: Antimicrobial activity against Salmonella enterica serovar Typhimurium CS3 acrAB::Kan with GyrA S83F, D87N, ParC S80I mutation; how it was run: as §1
Salmonella typhimurium [41] = assay: Antimicrobial activity against Salmonella enterica serovar Typhimurium S21 tolC::Kan; how it was run: as §2
Salmonella typhimurium [42] = assay: Antimicrobial activity against Salmonella enterica serovar Typhimurium CS3 with GyrA S83F, D87N, ParC S80I mutation; how it was run: as §1
Salmonella typhimurium [43] = assay: Antimicrobial activity against Salmonella enterica serovar Typhimurium S21-1 tolC::Kan with GyrA S83F mutation; how it was run: as §1
Salmonella typhimurium [44] = assay: Antimicrobial activity against Salmonella enterica serovar Typhimurium CS9 acrAB::Kan with GyrA S83F, D87N, ParC S80I mutation; how it was run: as §1

SMILES: C[C@@H]1CN(c2c(F)c(F)c3c(=O)c(C(=O)O)cn(C4CC4)c3c2F)C[C@H](C)N1 [ORBIFLOXACIN]
- MIC (Salmonella typhimurium [1]): 4 µg/mL (≈ 10.1 µM)
- MIC (Salmonella typhimurium [2]): 0.12 µg/mL (≈ 0.304 µM)
- MIC (Salmonella typhimurium [3]): 2 µg/mL (≈ 5.06 µM)
- MIC (Salmonella typhimurium [4]): 0.12 µg/mL (≈ 0.304 µM)
- MIC (Salmonella typhimurium [5]): 8 µg/mL (≈ 20.2 µM)
- MIC (Salmonella typhimurium [6]): 0.12 µg/mL (≈ 0.304 µM)
- MIC (Salmonella typhimurium [7]): 0.25 µg/mL (≈ 0.632 µM)
- MIC (Salmonella typhimurium [8]): 16 µg/mL (≈ 40.5 µM)
- MIC (Salmonella typhimurium [9]): 0.06 µg/mL (≈ 0.152 µM)
- MIC (Salmonella typhimurium [10]): 0.25 µg/mL (≈ 0.632 µM)
- MIC (Salmonella typhimurium [11]): 2 µg/mL (≈ 5.06 µM)
- MIC (Salmonella typhimurium [12]): 0.12 µg/mL (≈ 0.304 µM)
- MIC (Salmonella typhimurium [13]): 0.5 µg/mL (≈ 1.26 µM)
- MIC (Salmonella typhimurium [14]): 16 µg/mL (≈ 40.5 µM)
- MIC (Salmonella typhimurium [15]): 0.5 µg/mL (≈ 1.26 µM)
- MIC (Salmonella typhimurium [16]): 0.06 µg/mL (≈ 0.152 µM)
- MIC (Salmonella typhimurium [17]): 0.12 µg/mL (≈ 0.304 µM)
- MIC (Salmonella typhimurium [18]): 0.12 µg/mL (≈ 0.304 µM)
- MIC (Salmonella typhimurium [19]): 0.5 µg/mL (≈ 1.26 µM)
- MIC (Salmonella typhimurium [20]): 1 µg/mL (≈ 2.53 µM)
- MIC (Salmonella typhimurium [21]): 0.12 µg/mL (≈ 0.304 µM)
- MIC (Salmonella typhimurium [22]): 0.12 µg/mL (≈ 0.304 µM)
- MIC (Salmonella typhimurium [23]): 0.03 µg/mL (≈ 0.0759 µM)
- MIC (Salmonella typhimurium [24]): < 0.15 µg/mL
- MIC (Salmonella typhimurium [25]): < 0.015 µg/mL
- MIC (Salmonella typhimurium [26]): 0.5 µg/mL (≈ 1.26 µM)
- MIC (Salmonella typhimurium [27]): 4 µg/mL (≈ 10.1 µM)
- MIC (Salmonella typhimurium [28]): 4 µg/mL (≈ 10.1 µM)
- MIC (Salmonella typhimurium [29]): > 16 µg/mL
- MIC (Salmonella typhimurium [30]): 16 µg/mL (≈ 40.5 µM)
- MIC (Salmonella typhimurium [31]): 0.25 µg/mL (≈ 0.632 µM)
- MIC (Salmonella typhimurium [32]): 0.25 µg/mL (≈ 0.632 µM)
- MIC (Salmonella typhimurium [33]): 1 µg/mL (≈ 2.53 µM)
- MIC (Salmonella typhimurium [34]): 0.03 µg/mL (≈ 0.0759 µM)
- MIC (Salmonella typhimurium [35]): 2 µg/mL (≈ 5.06 µM)
- MIC (Salmonella typhimurium [36]): > 16 µg/mL
- MIC (Salmonella typhimurium [37]): < 0.015 µg/mL
- MIC (Salmonella typhimurium [38]): 0.25 µg/mL (≈ 0.632 µM)
- MIC (Salmonella typhimurium [39]): 4 µg/mL (≈ 10.1 µM)
- MIC (Salmonella typhimurium [40]): 4 µg/mL (≈ 10.1 µM)
- MIC (Salmonella typhimurium [41]): < 0.015 µg/mL
- MIC (Salmonella typhimurium [42]): > 16 µg/mL
- MIC (Salmonella typhimurium [43]): 0.12 µg/mL (≈ 0.304 µM)
- MIC (Salmonella typhimurium [44]): 4 µg/mL (≈ 10.1 µM)
